Assay results from paper PMC4196715 (American journal of transplantation : official journal of …, 2014).
Where two headings read alike, the source gives them in different places.

Tests used:
[1] = ref Dr. A.D. McCormick, Astrazeneca, UK, personal communication; cited from earlier work
[2] = system: B6 CD3+ T cells (CD4+ and CD8+ T cell proliferation); assay: T cell proliferation by CFSE dilution after anti-CD3/CD28 bead stimulation; type: cell-based, mouse
Procedure, shortened: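 B6 CD3+ T cells were isolated by negative selection and CFSE-labelled. 1×10^5 cells were stimulated with 2.5×10^4 CD3/CD28 Dynabeads for 5 days. Test compound (10 mM DMSO stock) was added at the start of culture, from 1.95 to 1000 nM. CFSE dilution was gated on CD4+ or CD8+ cells and expressed as percent suppression versus stimulated cells without inhibitor. n=3–4 experiments; means ± SD; t tests.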

[3] = mice, oral administration; cited from earlier work
[4] = Pharmacokinetics after i.p. administration; type: in vivo, mice; conditions: for AUC 0-infinity / Apparent volume of distribution / Disposition rate constant: i.p., AZD8055 10 mg/kg plasma, RAPA 1 mg/kg whole blood; for concentration at 8 h: 10 mg/kg; for half-life: plasma (AZD8055), whole blood (RAPA), ip
Renal function = type: in vivo, mouse; conditions: after 10 days of treatment
Procedure, shortened: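 B6 recipients of BALB/c heterotopic heart grafts were given test compound at 10 mg/kg twice daily i.p. (days 2–11) in PBS with 0.02% Tween 80 and 0.26% polyethylene glycol. Serum creatinine was measured after 10 days of treatment, n=4.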

[5] = oral dosing, Phase I; cited from earlier work
[6] = system: splenic CD4+ and CD8+ T cells of heart graft recipients; type: in vivo, mouse; conditions: for CD4+ T cell IFNγ production enhanced by transplantation / CD8+ T cell IFNγ production enhanced by transplantation: splenocytes, day 10–11 post-transplant
[7] = system: BALB/c to B6 cardiac allograft model; type: in vivo, mouse; conditions: for graft histology on days 10–11: H&E, no-IS grafts showed severe cellular rejection; for Foxp3 mRNA expression in allografts: PCR, RAPA being superior to AZD8055; for enhancement of graft-infiltrating Foxp3+ Treg: immunoperoxidase staining of allograft, vs no IS
[8] = i.v. administration, B6 mice; cited from earlier work

COc1ccc(-c2ccc3c(N4CCOC[C@@H]4C)nc(N4CCOC[C@@H]4C)nc3n2)cc1CO [AZD8055, (5-{2,4-Bis[(3S)-3-methylmorpholin-4-yl]pyrido[2,3-d]pyrimidin-7-yl}-2-methoxyphenyl) methanol]
fraction in plasma bound to plasma protein [1]: approximately 95%
concentrations at which AZD8055 surpassed the ability of RAPA to inhibit T cell proliferation ([2]; CD4+ and CD8+ T cells, CD3/CD28 beads, 5 days): ≥ 200 nM
concentration dependence of inhibition of T cell proliferation ([2]; concentrations tested between 1.95 nM and 1000 nM): dose-related inhibitory effect
half-life [3]: approximately 2 h
AUC 0-infinity [4]: 26.2 µg/mL/h
Apparent volume of distribution [4]: 37 mL
Disposition rate constant [4]: 0.205 h⁻¹
concentration at 8 h ([4]; mouse, in vivo): 200 nM
half-life ([4]; mouse): 204 min
concentration at 8 h ([4]; mouse, plasma, intraperitoneal): ≥ 200 nM
adverse effects on renal function (Renal function): No adverse effects
serum creatinine levels (Renal function; n=4): 0.2 mg/dL
half-life in humans [5]: approximately 2 h
percentage of IFN-producing CD4+ and CD8+ T cells compared with animals given RAPA ([6]; day 20 post-transplant, not sustained at day 80): higher
CD4+ T cell IFNγ production enhanced by transplantation [6]: reaching the same levels as in naïve mice
CD8+ T cell IFNγ production enhanced by transplantation [6]: inhibited completely
graft histology on days 10–11 [7]: comparatively mild mononuclear cell infiltrate
Foxp3 mRNA expression in allografts [7]: increased
enhancement of graft-infiltrating Foxp3+ Treg [7]: 7–10 fold

CO[C@H]1C[C@@H]2CC[C@@H](C)[C@@](O)(O2)C(=O)C(=O)N2CCCC[C@H]2C(=O)O[C@H]([C@H](C)C[C@@H]2CC[C@@H](O)[C@H](OC)C2)CC(=O)[C@H](C)/C=C(\C)[C@@H](O)[C@@H](OC)C(=O)[C@H](C)C[C@H](C)/C=C/C=C/C=C/1C [RAPA, rapamycin]
AUC 0-infinity [4]: 1.93 µg/mL/h
Apparent volume of distribution [4]: 74 mL
Disposition rate constant [4]: 0.141 h⁻¹
half-life ([4]; mouse): 294 min
concentration at 24 h ([4]; mouse, whole blood, intraperitoneal, 1 mg/kg): > 10 nM
half-life [8]: 6.4 h
CD4+ T cell IFNγ production enhanced by transplantation [6]: more effective inhibition
CD8+ T cell IFNγ production enhanced by transplantation [6]: inhibited completely
recipients with long-term graft survival (>80 days) ([7]; 10-day course, AZD8055 10 mg/kg twice daily i.p., RAPA 1 mg/kg/day i.p.): fifty
graft histology on days 10–11 [7]: comparatively mild mononuclear cell infiltrate
Foxp3 mRNA expression in allografts [7]: increased
enhancement of graft-infiltrating Foxp3+ Treg [7]: 7–10 fold
